# Assay results: ChEMBL document CHEMBL5046217, “Discovery of New Imidazo[2,1-b]thiazole Derivatives as Potent Pan-RAF Inhibitors with Promising In Vitro and In Vivo Anti-melanoma Activity” (J Med Chem, 2021)
# Experiments:
# [1] = Stability in rat plasma assessed as parent compound remaining at 10 uM measured after 30 mins by LC-MS analysis; assay type: ADME, cell-free; details: read-out: Stability
# Summary of the method: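 About 10 μM compound shaken in human or rat plasma at 37 °C for 30 and 120 min. Acetonitrile added, samples centrifuged at 4 °C, and remaining parent in the supernatant quantified by LC−MS. Procaine and diltiazem run as references.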
# [2] = biological target: Serine/threonine-protein kinase B-raf (Homo sapiens, UniProt P15056); experiment: Inhibition of human wild type BRAF using myelin basic protein as substrate in presence of [gamma-33P]ATP incubated for 40 mins by scintillation counting method
# Sequence of Serine/threonine-protein kinase B-raf (Homo sapiens, UniProt P15056) (P15056 whole entry): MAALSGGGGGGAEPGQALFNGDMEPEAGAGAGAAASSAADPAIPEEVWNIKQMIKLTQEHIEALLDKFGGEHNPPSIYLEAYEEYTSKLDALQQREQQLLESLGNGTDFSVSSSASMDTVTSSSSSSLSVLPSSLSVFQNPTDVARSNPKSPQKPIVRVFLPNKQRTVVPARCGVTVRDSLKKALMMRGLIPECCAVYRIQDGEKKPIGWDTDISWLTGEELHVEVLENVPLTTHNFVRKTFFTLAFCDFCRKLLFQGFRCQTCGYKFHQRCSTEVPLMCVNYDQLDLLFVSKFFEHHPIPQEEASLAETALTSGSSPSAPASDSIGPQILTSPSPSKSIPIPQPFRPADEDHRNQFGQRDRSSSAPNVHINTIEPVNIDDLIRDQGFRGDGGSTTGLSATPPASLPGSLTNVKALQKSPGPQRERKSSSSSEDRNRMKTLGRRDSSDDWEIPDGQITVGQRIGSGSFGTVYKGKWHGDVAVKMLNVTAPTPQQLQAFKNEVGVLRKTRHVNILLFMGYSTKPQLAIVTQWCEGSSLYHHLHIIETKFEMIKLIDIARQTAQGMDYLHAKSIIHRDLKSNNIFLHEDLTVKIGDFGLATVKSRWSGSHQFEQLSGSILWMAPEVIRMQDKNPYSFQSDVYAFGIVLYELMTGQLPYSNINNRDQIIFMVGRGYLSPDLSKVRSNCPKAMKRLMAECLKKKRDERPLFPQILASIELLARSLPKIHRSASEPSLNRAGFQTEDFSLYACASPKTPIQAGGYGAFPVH
# Summary of the method: (§1)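 Radiometric kinase assay run at Reaction Biology. Kinase (5−10 mU) in 25 mM Tris pH 7.5, 0.02 mM EGTA, 10 mM magnesium acetate with 0.66 mg/mL myelin basic protein and [γ-33P]ATP at 1 μM ATP. Reaction started with Mg-ATP and run 40 min at room temperature, then stopped with 3% phosphoric acid. Spotted on P30 filtermat, washed, scintillation counted.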
# [3] = biological target: Serine/threonine-protein kinase B-raf (Homo sapiens, UniProt P15056, V600E); experiment: Inhibition of human BRAF V600E mutant using myelin basic protein as substrate in presence of [gamma-33P]ATP incubated for 40 mins by scintillation counting method; summary of the method: as §1
# Sequence of Serine/threonine-protein kinase B-raf (Homo sapiens, UniProt P15056, V600E) (P15056 2-766 V600E limits assumed): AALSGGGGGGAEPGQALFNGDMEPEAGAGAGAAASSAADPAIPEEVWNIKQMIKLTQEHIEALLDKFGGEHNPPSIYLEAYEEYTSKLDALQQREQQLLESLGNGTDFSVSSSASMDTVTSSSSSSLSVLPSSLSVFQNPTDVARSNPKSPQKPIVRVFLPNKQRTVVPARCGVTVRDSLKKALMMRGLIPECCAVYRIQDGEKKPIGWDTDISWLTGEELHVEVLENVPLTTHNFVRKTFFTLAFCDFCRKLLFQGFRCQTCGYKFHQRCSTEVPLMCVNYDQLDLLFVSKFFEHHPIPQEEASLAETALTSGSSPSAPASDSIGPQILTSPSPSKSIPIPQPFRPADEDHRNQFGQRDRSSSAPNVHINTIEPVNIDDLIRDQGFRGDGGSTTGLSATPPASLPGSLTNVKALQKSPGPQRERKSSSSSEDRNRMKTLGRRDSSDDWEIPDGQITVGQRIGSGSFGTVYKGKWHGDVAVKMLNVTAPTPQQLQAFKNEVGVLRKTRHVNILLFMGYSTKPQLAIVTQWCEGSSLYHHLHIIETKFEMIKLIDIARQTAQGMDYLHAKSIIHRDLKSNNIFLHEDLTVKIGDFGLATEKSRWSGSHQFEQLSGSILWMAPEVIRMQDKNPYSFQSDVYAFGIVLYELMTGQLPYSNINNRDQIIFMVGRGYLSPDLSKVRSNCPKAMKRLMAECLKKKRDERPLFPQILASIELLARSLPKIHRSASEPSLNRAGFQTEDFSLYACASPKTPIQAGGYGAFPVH
# [4] = biological target: RAF proto-oncogene serine/threonine-protein kinase (Homo sapiens, UniProt P04049); experiment: Inhibition of human wild type CRAF using myelin basic protein as substrate in presence of [gamma-33P]ATP incubated for 40 mins by scintillation counting method
# Sequence of RAF proto-oncogene serine/threonine-protein kinase (P04049 whole entry): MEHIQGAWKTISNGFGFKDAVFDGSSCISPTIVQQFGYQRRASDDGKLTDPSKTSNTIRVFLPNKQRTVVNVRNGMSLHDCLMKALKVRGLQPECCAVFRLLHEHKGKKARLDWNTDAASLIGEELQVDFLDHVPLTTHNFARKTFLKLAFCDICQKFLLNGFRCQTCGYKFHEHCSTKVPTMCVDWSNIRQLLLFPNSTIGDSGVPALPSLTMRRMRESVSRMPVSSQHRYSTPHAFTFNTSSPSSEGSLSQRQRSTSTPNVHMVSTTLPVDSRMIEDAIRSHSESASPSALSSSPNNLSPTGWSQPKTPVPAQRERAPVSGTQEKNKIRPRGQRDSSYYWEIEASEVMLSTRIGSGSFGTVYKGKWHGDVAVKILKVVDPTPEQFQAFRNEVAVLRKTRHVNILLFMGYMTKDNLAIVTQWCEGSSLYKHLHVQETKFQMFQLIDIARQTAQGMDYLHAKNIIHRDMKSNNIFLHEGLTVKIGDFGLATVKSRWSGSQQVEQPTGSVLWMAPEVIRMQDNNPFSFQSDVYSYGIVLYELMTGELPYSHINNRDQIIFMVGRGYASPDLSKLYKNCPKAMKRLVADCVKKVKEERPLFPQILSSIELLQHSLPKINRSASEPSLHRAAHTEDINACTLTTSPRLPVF
# [5] = system: Panel leukemia (Carcinoma cell lines); experiment: Antiproliferative activity against human Panel leukemia (Carcinoma cell lines) assessed as cell growth inhibition measured after 48 hrs by SRB assay
# [6] = system: NSCLC; experiment: Antiproliferative activity against human NSCLC cell line assessed as cell growth inhibition measured after 48 hrs by SRB assay
# [7] = system: Panel colon (Carcinoma cell lines); experiment: Antiproliferative activity against human Panel colon (Carcinoma cell lines) assessed as cell growth inhibition measured after 48 hrs by SRB assay
# [8] = system: Panel CNS (Carcinoma cell lines); experiment: Antiproliferative activity against human Panel CNS (Carcinoma cell lines) assessed as cell growth inhibition measured after 48 hrs by SRB assay
# [9] = system: Panel melanoma (Carcinoma cell lines); experiment: Antiproliferative activity against human Panel melanoma (Carcinoma cell lines) assessed as cell growth inhibition measured after 48 hrs by SRB assay
# [10] = system: Panel ovarian (Carcinoma cell lines); experiment: Antiproliferative activity against human Panel ovarian (Carcinoma cell lines) assessed as cell growth inhibition measured after 48 hrs by SRB assay
# [11] = system: Panel renal (Carcinoma cell lines); experiment: Antiproliferative activity against human Panel renal (Carcinoma cell lines) assessed as cell growth inhibition measured after 48 hrs by SRB assay
# [12] = system: Panel prostate (Carcinoma cell lines); experiment: Antiproliferative activity against human Panel prostate (Carcinoma cell lines) assessed as cell growth inhibition measured after 48 hrs by SRB assay
# [13] = system: Panel breast (Carcinoma cell lines); experiment: Antiproliferative activity against human Panel breast (Carcinoma cell lines) assessed as cell growth inhibition measured after 48 hrs by SRB assay
# [14] = system: LOX IMVI; experiment: Antiproliferative activity against human LOX IMVI cells assessed as cell growth inhibition measured after 48 hrs by SRB assay
# [15] = system: Malme-3M; experiment: Antiproliferative activity against human Malme-3M cells assessed as cell growth inhibition measured after 48 hrs by SRB assay
# [16] = system: M14; experiment: Antiproliferative activity against human M14 cells assessed as cell growth inhibition measured after 48 hrs by SRB assay; details: M14, 48 h
# [17] = system: MDA-MB-435; experiment: Antiproliferative activity against human MDA-MB-435 cells assessed as cell growth inhibition measured after 48 hrs by SRB assay; details: MDA-MB-435, 48 h
# [18] = system: SK-MEL-2; experiment: Antiproliferative activity against human SK-MEL-2 cells assessed as cell growth inhibition measured after 48 hrs by SRB assay; details: SK-MEL-2, 48 h
# [19] = system: SK-MEL-28; experiment: Antiproliferative activity against human SK-MEL-28 cells assessed as cell growth inhibition measured after 48 hrs by SRB assay; details: SK-MEL-28, 48 h
# [20] = system: SK-MEL-5; experiment: Antiproliferative activity against human SK-MEL-5 cells assessed as cell growth inhibition measured after 48 hrs by SRB assay; details: SK-MEL-5, 48 h
# [21] = system: UACC-257; experiment: Antiproliferative activity against human UACC-257 cells assessed as cell growth inhibition measured after 48 hrs by SRB assay; details: UACC-257, 48 h
# [22] = system: UACC-62; experiment: Antiproliferative activity against human UACC-62 cells assessed as cell growth inhibition measured after 48 hrs by SRB assay; details: UACC-62, 48 h
# [23] = system: LOX IMVI; experiment: Antiproliferative activity against human LOX IMVI cells assessed as total growth inhibition measured after 48 hrs by SRB assay
# [24] = system: Malme-3M; experiment: Antiproliferative activity against human Malme-3M cells assessed as total growth inhibition measured after 48 hrs by SRB assay
# [25] = system: M14; experiment: Antiproliferative activity against human M14 cells assessed as total growth inhibition measured after 48 hrs by SRB assay; details: M14, 48 h
# [26] = system: MDA-MB-435; experiment: Antiproliferative activity against human MDA-MB-435 cells assessed as total growth inhibition measured after 48 hrs by SRB assay; details: MDA-MB-435, 48 h
# [27] = system: SK-MEL-2; experiment: Antiproliferative activity against human SK-MEL-2 cells assessed as total growth inhibition measured after 48 hrs by SRB assay; details: SK-MEL-2, 48 h
# [28] = system: SK-MEL-28; experiment: Antiproliferative activity against human SK-MEL-28 cells assessed as total growth inhibition measured after 48 hrs by SRB assay; details: SK-MEL-28, 48 h
# [29] = system: SK-MEL-5; experiment: Antiproliferative activity against human SK-MEL-5 cells assessed as total growth inhibition measured after 48 hrs by SRB assay; details: SK-MEL-5, 48 h
# [30] = system: UACC-257; experiment: Antiproliferative activity against human UACC-257 cells assessed as total growth inhibition measured after 48 hrs by SRB assay; details: UACC-257, 48 h
# [31] = system: UACC-62; experiment: Antiproliferative activity against human UACC-62 cells assessed as total growth inhibition measured after 48 hrs by SRB assay; details: UACC-62, 48 h
# [32] = Cytotoxicity against human L132 cells assessed as cell growth inhibition incubated for 48 hrs by MTT assay; assay type: toxicity, cell-based
# [33] = Cytotoxicity against human BJ cells assessed as cell growth inhibition incubated for 48 hrs by MTT assay; assay type: toxicity, cell-based
# Summary of the method: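 BJ1 normal skin fibroblasts were seeded at 10 × 10³ cells/well with compound in triplicate wells and grown in DMEM-F12 at 37 °C, 5% CO₂, across an eight-point dilution series. Growth inhibition was calculated as (1 − T/C) × 100, and IC50 was taken from the dose–response curve.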
# [34] = system: Panel melanoma (Carcinoma cell lines); experiment: cells; details: Homo sapiens, 48 h, read-out: INH
# [35] = in vitro; details: human, BJ cells and Malme-3M cells
# [36] = system: Panel colon (Carcinoma cell lines); experiment: cells; details: Homo sapiens, 48 h, read-out: INH
smiles,measurement,setting,value
CCN(CC)CCOC(=O)c1ccc(N)cc1 [PROCAINE],"remaining at 0.5 h, 10 µM",[1],84.9%
CN1CCCN(CCNc2nccc(-c3c(-c4cccc(O)c4)nc4sccn34)n2)S1(=O)=O,IC50,[2],0.00633 µM
same,IC50,[3],0.00377 µM
same,IC50,[4],0.00196 µM
same,IC50,[5],11.9 µM
same,IC50,[6],13.6 µM
same,IC50,[7],8.08 µM
same,IC50,[8],16.4 µM
same,IC50,[9],1.79 µM
same,IC50,[10],12.1 µM
same,IC50,[11],5.98 µM
same,IC50,[12],11.6 µM
same,IC50,[13],11.9 µM
same,IC50,[14],4.36 µM
same,IC50,[15],0.036 µM
same,IC50,[16],0.174 µM
same,IC50,[17],0.49 µM
same,IC50,[18],2.26 µM
same,IC50,[19],0.24 µM
same,IC50,[20],0.348 µM
same,IC50,[21],8.21 µM
same,IC50,[22],0.058 µM
same,TGI,[23],28.2 µM
same,TGI,[24],0.408 µM
same,TGI,[25],12.9 µM
same,TGI,[26],51.6 µM
same,TGI,[27],7.36 µM
same,TGI,[28],52 µM
same,TGI,[29],10.3 µM
same,TGI,[30],> 100 µM
same,TGI,[31],3.14 µM
same,IC50 at 48 h,[32],93.6 µM
same,IC50 at 48 h,[33],75.6 µM
same,inhibition at 10 µM,[34],84.8%
same,selectivity ratio,[35],2100
COc1cccc(-c2nc3sccn3c2-c2ccnc(NCCNS(=O)(=O)c3ccc4ccccc4c3)n2)c1,IC50,[2],0.921 µM
same,IC50,[3],0.169 µM
same,IC50,[4],0.19 µM
same,inhibition at 10 µM,[36],83.1%
